Measured values published in ChEMBL document CHEMBL1123039, “N-substituted imidazolines and ethylenediamines and their action on alpha- and beta-adrenergic receptors” (1985).
Blank lines part the entries; values can stand above or below the compound they belong to.

What was measured:
Rattus norvegicus [1] = experiment: The dose required to increase diastolic blood pressure by 50 mmHg in pithed rats after intravenous administration; format: functional; details: Artery
Summary of the method: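 Pithed rat preparation with the right femoral vein cannulated for iv dosing (1 mL/kg). At least 30 min equilibration preceded drugs. Pressor effect was read as the increase in diastolic blood pressure (mmHg), and heart rate was recorded by a pulse-triggered cardiotachometer. Values are mean ± SEM.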

Rattus norvegicus [2] = experiment: Tested for alpha1 adrenoceptor-Mediated Pressor Response in Pithed Rats; Dose ratio subsequent administration of antagonist (Prazosin) intravenously at a dose of 0.1 mg/kg; format: functional; details: route intravenous
Summary of the method: (§1)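 Pithed rats; drugs given iv through the cannulated right femoral vein at 1 mL/kg after at least 30 min equilibration. Pressor responses to the agonist were recorded as rises in diastolic blood pressure (mmHg), with and without pretreatment with prazosin (0.1 mg/kg, iv; α1-selective) or yohimbine (1 mg/kg, iv; α2-selective). Shift of the agonist dose-response was expressed as a dose ratio (mean ± SEM).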

Rattus norvegicus [3] = experiment: Tested for alpha-2 adrenoceptor-Mediated Pressor Response in Pithed Rats; Dose ratio by subsequent administration of antagonist (yohimbine) intravenously at a dose of 1 mg/kg; format: functional; details: route intravenous; summary of the method: as §1
[4] = tested on: Adrenergic receptor alpha (Rattus norvegicus); experiment: The selectivity was evaluated against alpha 1 and alpha 2 adrenoceptors
Rattus norvegicus [5] = experiment: Tested for alpha-1 adrenoceptor-Mediated Pressor response in Pithed Rats; Dose ratio subsequent administration of antagonist (Prazosin) intravenously at a dose of 0.1 mg/kg; format: functional; details: route intravenous
Summary of the method: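 Pithed rats; drugs given iv via the right femoral vein at 1 mL/kg after at least 30 min equilibration. The pressor response is the rise in diastolic blood pressure (mmHg). Agonist pressor responses were measured after α1-selective blockade with prazosin (0.1 mg/kg, iv), and the dose ratio for the pressor response was derived. Values are mean ± SEM.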

Compound: Br.Br.CCN1CCc2nc(N)oc2CC1
ED50 (Rattus norvegicus [1]): 0.026 mg/kg

Compound: Oc1ccc(CC2=NCCN2)cc1O
Dose ratio (Rattus norvegicus [3]): 0.4
Dose ratio (Rattus norvegicus [5]): 0.8
ED50 (Rattus norvegicus [1]): 0.00035 mg/kg
Selectivity [4]: 2

Compound: c1ccc(C2CC2)c(OCC2=NCCN2)c1 [CIRAZOLINE]
ED50 (Rattus norvegicus [1]): 0.0006 mg/kg

Second part, led by results:

Selectivity [4]: 1.3
Compound: Cl.Cl.NCCNCc1ccc(O)c(O)c1
Dose ratio (Rattus norvegicus [2]): 5.5
Dose ratio (Rattus norvegicus [3]): 4.4
ED50 (Rattus norvegicus [1]): 0.305 mg/kg

Selectivity [4]: 0.3
Compound: Cl.Cl.NCCNCCc1ccc(O)c(O)c1
Dose ratio (Rattus norvegicus [2]): 1.7
Dose ratio (Rattus norvegicus [3]): 5.7
ED50 (Rattus norvegicus [1]): 0.028 mg/kg

Selectivity [4]: 2.2
Compound: Cl.Oc1ccc(CN2C=NCC2)cc1O
Dose ratio (Rattus norvegicus [2]): 5.3
Dose ratio (Rattus norvegicus [3]): 2.4
ED50 (Rattus norvegicus [1]): 0.035 mg/kg

Selectivity [4]: 0.7
Compound: Cl.Oc1ccc(CCN2C=NCC2)cc1O
Dose ratio (Rattus norvegicus [2]): 1.3
Dose ratio (Rattus norvegicus [3]): 2.1
ED50 (Rattus norvegicus [1]): 0.024 mg/kg
